Source: ChEMBL document CHEMBL1143406 (Antimicrob Agents Chemother, 2007)

Experiments:
[1] = Tmax in HIV-negative human at 600 mg, po administered every 24 hrs coadministered with 300 mg of atazanavir every 12 hrs; type: ADME, organism-based; conditions: in vivo
[2] = Cmax in HIV-negative human at 600 mg, po administered every 24 hrs coadministered with 300 mg of atazanavir every 12 hrs; type: ADME, organism-based; design: dose 600 mg, route oral; conditions: in vivo
[3] = AUC (24 hrs) in HIV-negative human at 600 mg, po administered every 24 hrs coadministered with 300 mg of atazanavir every 12 hrs; type: ADME, organism-based; design: dose 600 mg, time < 24 hr, route oral; conditions: plasma
[4] = test system: Homo sapiens; assay: Terminal apparent distribution volume in HIV-negative human at 600 mg, po administered every 24 hrs coadministered with 300 mg of atazanavir every 12 hrs; type: ADME, organism-based; conditions: in vivo
[5] = Apparent oral clearance in HIV-negative human at 600 mg, po administered every 24 hrs coadministered with 300 mg of atazanavir every 12 hrs; type: ADME, organism-based; conditions: in vivo
[6] = Tmax in HIV-negative human at 600 mg, po administered every 24 hrs coadministered with 400 mg of atazanavir every 12 hrs; type: ADME, organism-based; conditions: in vivo
[7] = Cmax in HIV-negative human at 600 mg, po administered every 24 hrs coadministered with 400 mg of atazanavir every 12 hrs; type: ADME, organism-based; design: dose 600 mg, route oral; conditions: in vivo
[8] = AUC (24 hrs) in HIV-negative human at 600 mg, po administered every 24 hrs coadministered with 400 mg of atazanavir every 12 hrs; type: ADME, organism-based; design: time < 24 hr, dose 600 mg, route oral; conditions: plasma
[9] = test system: Homo sapiens; assay: Terminal apparent distribution volume in HIV-negative human at 600 mg, po administered every 24 hrs coadministered with 400 mg of atazanavir every 12 hrs; type: ADME, organism-based; conditions: in vivo
[10] = Apparent oral clearance in HIV-negative human at 600 mg, po administered every 24 hrs coadministered with 400 mg of atazanavir every 12 hrs; type: ADME, organism-based; conditions: in vivo
[11] = Half life in HIV-negative human at 300 mg, po administered every 12 hrs; type: ADME, organism-based; conditions: in vivo
Outline: (§1)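 Healthy HIV-negative volunteers, open-label sequential periods at steady state. […] Plasma (EDTA) drawn predose and 1–12 h (plus 24 h) on last day of period. Atazanavir measured by HPLC-UV 212 nm, linear 25–20,000 ng/ml. Noncompartmental analysis; AUC24 taken as doubled AUC12.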

[12] = Half life in HIV-negative human at 300 mg, po administered every 12 hrs coadministered with 600 mg of rifampin every 24 hrs; type: ADME, organism-based; conditions: in vivo; outline: as §1
[13] = Half life in HIV-negative human at 400 mg, po administered every 12 hrs coadministered with 600 mg of rifampin every 24 hrs; type: ADME, organism-based; conditions: in vivo; outline: as §1
[14] = Tmax in HIV-negative human at 300 mg, po administered every 12 hrs; type: ADME, organism-based; conditions: in vivo; outline: as §1
[15] = Tmax in HIV-negative human at 300 mg, po administered every 12 hrs coadministered with 600 mg of rifampin every 24 hrs; type: ADME, organism-based; conditions: in vivo; outline: as §1
[16] = Tmax in HIV-negative human at 400 mg, po administered every 12 hrs coadministered with 600 mg of rifampin every 24 hrs; type: ADME, organism-based; conditions: in vivo; outline: as §1
[17] = Cmax in HIV-negative human at 300 mg, po administered every 12 hrs; type: ADME, organism-based; design: dose 300 mg, route oral; conditions: in vivo; outline: as §1
[18] = Cmax in HIV-negative human at 300 mg, po administered every 12 hrs coadministered with 600 mg of rifampin every 24 hrs; type: ADME, organism-based; design: dose 300 mg, route oral; conditions: in vivo; outline: as §1
[19] = Cmax in HIV-negative human at 400 mg, po administered every 12 hrs coadministered with 600 mg of rifampin every 24 hrs; type: ADME, organism-based; design: dose 400 mg, route oral; conditions: in vivo; outline: as §1
[20] = Drug level in HIV-negative human serum at 300 mg, po administered every 12 hrs measured at 12 hrs; type: ADME, organism-based
Outline: (§2)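 Steady-state atazanavir level 12 h after morning dose, sampled before the evening dose and read directly from observed data. […] Plasma measured by HPLC-UV at 212 nm after tert-butyl methyl ether extraction. Linear range 25–20,000 ng/ml.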

[21] = Drug level in HIV-negative human serum at 300 mg, po administered every 12 hrs coadministered with 600 mg of rifampin every 24 hrs measured at 12 hrs; type: ADME, organism-based; outline: as §2
[22] = Drug level in HIV-negative human serum at 400 mg, po administered every 12 hrs coadministered with 600 mg of rifampin every 24 hrs measured at 12 hrs; type: ADME, organism-based; outline: as §2
[23] = AUC (12 hrs) in HIV-negative human at 300 mg, po administered every 12 hrs; type: ADME, organism-based; design: time < 12 hr, dose 300 mg, route oral; conditions: plasma; outline: as §1
[24] = AUC (12 hrs) in HIV-negative human at 300 mg, po administered every 12 hrs coadministered with 600 mg of rifampin every 24 hrs; type: ADME, organism-based; design: dose 300 mg, time < 12 hr, route oral; conditions: plasma; outline: as §1
[25] = AUC (12 hrs) in HIV-negative human at 400 mg, po administered every 12 hrs coadministered with 600 mg of rifampin every 24 hrs; type: ADME, organism-based; design: dose 400 mg, time < 12 hr, route oral; conditions: plasma; outline: as §1
[26] = AUC (24 hrs) in HIV-negative human at 300 mg, po administered every 12 hrs; type: ADME, organism-based; design: dose 300 mg, time < 24 hr, route oral; conditions: plasma; outline: as §1
[27] = AUC (24 hrs) in HIV-negative human at 300 mg, po administered every 12 hrs coadministered with 600 mg of rifampin every 24 hrs; type: ADME, organism-based; design: dose 300 mg, time < 24 hr, route oral; conditions: plasma; outline: as §1
[28] = AUC (24 hrs) in HIV-negative human at 400 mg, po administered every 12 hrs coadministered with 600 mg of rifampin every 24 hrs; type: ADME, organism-based; design: dose 400 mg, time < 24 hr, route oral; conditions: plasma; outline: as §1
[29] = test system: Homo sapiens; assay: Terminal apparent distribution volume in HIV-negative human serum at 300 mg, po administered every 12 hrs; type: ADME, organism-based; conditions: in vivo; outline: as §1
[30] = test system: Homo sapiens; assay: Terminal apparent distribution volume in HIV-negative human serum at 300 mg, po administered every 12 hrs coadministered with 600 mg of rifampin every 24 hrs; type: ADME, organism-based; conditions: in vivo; outline: as §1
[31] = test system: Homo sapiens; assay: Terminal apparent distribution volume in HIV-negative human serum at 400 mg, po administered every 12 hrs coadministered with 600 mg of rifampin every 24 hrs; type: ADME, organism-based; conditions: in vivo; outline: as §1
[32] = Apparent oral clearance in HIV-negative human serum at 300 mg, po administered every 12 hrs; type: ADME, organism-based; outline: as §1
[33] = Apparent oral clearance in HIV-negative human serum at 300 mg, po administered every 12 hrs coadministered with 600 mg of rifampin every 24 hrs; type: ADME, organism-based; outline: as §1
[34] = Apparent oral clearance in HIV-negative human serum at 300 mg, po administered every 12 hrs coadministered with […] every 24 hrs; type: ADME, organism-based
[35] = Cmax in HIV-negative human at 300 mg coadministered with 100 mg of ritonavir every 24 hrs; type: ADME, organism-based; design: dose 300 mg; conditions: in vivo
[36] = Cmax in HIV-negative human at 400 mg administered every 24 hrs; type: ADME, organism-based; design: dose 400 mg; conditions: in vivo
[37] = AUC (24hrs) in HIV-negative human at 400 mg administered every 24 hrs; type: ADME, organism-based; conditions: plasma
[38] = species: Homo sapiens; assay: Toxicity in HIV-negative human assessed as grade 3 fatigue; type: organism-based; conditions: in vivo
[39] = test system: Homo sapiens; assay: Toxicity in HIV-negative human assessed as alanine aminotransferase levels at 300 mg, po administered every 12 hrs; type: organism-based; conditions: in vivo
[40] = test system: Homo sapiens; assay: Toxicity in HIV-negative human assessed as alanine aminotransferase levels at 300 mg, po administered every 12 hrs administered every 12 hrs coadministered with 600 mg of rifampin every 24 hrs; type: organism-based; conditions: in vivo
[41] = test system: Homo sapiens; assay: Toxicity in HIV-negative human assessed as creatinine levels at 300 mg, po administered every 12 hrs; type: organism-based; conditions: in vivo
[42] = test system: Homo sapiens; assay: Toxicity in HIV-negative human assessed as creatinine levels at 300 mg, po administered every 12 hrs administered every 12 hrs coadministered with 600 mg of rifampin every 24 hrs; type: organism-based; conditions: in vivo
[43] = test system: Homo sapiens; assay: Toxicity in HIV-negative human assessed as hemoglobin level at 300 mg, po administered every 12 hrs; type: organism-based; conditions: in vivo
[44] = test system: Homo sapiens; assay: Toxicity in HIV-negative human assessed as hemoglobin level at 300 mg, po administered every 12 hrs administered every 12 hrs coadministered with 600 mg of rifampin every 24 hrs; type: organism-based; conditions: in vivo
[45] = test system: Homo sapiens; assay: Toxicity in HIV-negative human assessed as bilirubin level at 300 mg, po administered every 12 hrs; type: organism-based; conditions: in vivo
Outline: (§3)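 Serum bilirubin measured at commercial laboratories as a safety test during steady-state dosing periods in healthy HIV-negative volunteers.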

[46] = test system: Homo sapiens; assay: Toxicity in HIV-negative human assessed as bilirubin level at 300 mg, po administered every 12 hrs administered every 12 hrs coadministered with 600 mg of rifampin every 24 hrs; type: organism-based; conditions: in vivo; outline: as §3
[47] = test system: Homo sapiens; assay: Toxicity in human with two gilbert's genotype homozygotes assessed as bilirubin level at 300 mg, po administered every 12 hrs; type: organism-based; conditions: in vivo
[48] = test system: Homo sapiens; assay: Toxicity in human with six gilbert's genotype heterozygotes assessed as bilirubin level at 300 mg, po administered every 12 hrs; type: organism-based; conditions: in vivo
[49] = test system: Homo sapiens; assay: Toxicity in gilbert's genotype lacking human assessed as bilirubin level at 300 mg, po administered every 12 hrs; type: organism-based; conditions: in vivo
[50] = AUC (24 hrs) in HIV-negative human at 300 mg coadministered with 100 mg of ritonavir every 24 hrs; type: ADME, organism-based; design: dose 300 mg, time < 24 hr; conditions: plasma
[51] = test system: Homo sapiens; assay: Toxicity in HIV-negative human assessed as bilirubin level at 400 mg, po administered every 12 hrs coadministered with 600 mg of rifampin every 24 hrs; conditions: in vivo
[52] = test system: Homo sapiens; assay: Toxicity in HIV-negative human assessed as hemoglobin level at 400 mg, po administered every 12 hrs coadministered with 600 mg of rifampin every 24 hrs; conditions: in vivo
[53] = test system: Homo sapiens; assay: Toxicity in HIV-negative human assessed as creatinine levels at 400 mg, po administered every 12 hrs coadministered with 600 mg of rifampin every 24 hrs; conditions: in vivo
[54] = test system: Homo sapiens; assay: Toxicity in HIV-negative human assessed as alanine aminotransferase levels at 400 mg, po administered every 12 hrs coadministered with 600 mg of rifampin every 24 hrs; conditions: in vivo

SMILES: CO[C@H]1/C=C/O[C@@]2(C)Oc3c(C)c(O)c4c(O)c(c(/C=N/N5CCN(C)CC5)c(O)c4c3C2=O)NC(=O)/C(C)=C\C=C\[C@H](C)[C@H](O)[C@@H](C)[C@@H](O)[C@@H](C)[C@H](OC(C)=O)[C@@H]1C [RIFAMPIN]
- Tmax [1]: 2.7 h
- Cmax [2]: 9490 ng/mL
- AUC at 24 h [3]: 45700 ng·h/mL
- Vbeta [4]: 32 L
- CL/F [5]: 252 mL/min
- Tmax [6]: 2.7 h
- Cmax [7]: 10100 ng/mL
- AUC at 24 h [8]: 41700 ng·h/mL
- Vbeta [9]: 33 L
- CL/F [10]: 275 mL/min

SMILES: COC(=O)N[C@H](C(=O)N[C@@H](Cc1ccccc1)[C@@H](O)CN(Cc1ccc(-c2ccccn2)cc1)NC(=O)[C@@H](NC(=O)OC)C(C)(C)C)C(C)(C)C [ATAZANAVIR]
- half-life [11]: 5.1 h
- half-life [12]: 2.2 h
- half-life [13]: 2.4 h
- Tmax [14]: 3.2 h
- Tmax [15]: 2.7 h
- Tmax [16]: 2.9 h
- Cmax [17]: 3910 ng/mL
- Cmax [18]: 1430 ng/mL
- Cmax [19]: 2360 ng/mL
- concentration at 12 h [20]: 811 ng/mL
- concentration at 12 h [21]: 44 ng/mL
- concentration at 12 h [22]: 113 ng/mL
- AUC at 12 h [23]: 23800 ng·h/mL
- AUC at 12 h [24]: 5100 ng·h/mL
- AUC at 12 h [25]: 9800 ng·h/mL
- AUC at 24 h [26]: 47600 ng·h/mL
- AUC at 24 h [27]: 10300 ng·h/mL
- AUC at 24 h [28]: 19600 ng·h/mL
- Vbeta [29]: 78 L
- Vbeta [30]: 252 L
- Vbeta [31]: 171 L
- CL/F [32]: 202 mL/min
- CL/F [33]: 1390 mL/min
- CL/F [34]: 808 mL/min
- Cmax [35]: 6130 ng/mL
- Cmax [36]: 5200 ng/mL
- AUC at 24 h [37]: 29300 ng·h/mL
- Activity [38]: 7%
- Activity [39]: Non-toxic
- Activity [40]: Non-toxic
- Activity [41]: Non-toxic
- Activity [42]: Non-toxic
- Activity [43]: Non-toxic
- Activity [44]: Non-toxic
- Activity [45]: Toxic
- Activity [46]: Non-toxic
- Activity [47]: 5 mg/dL
- Activity [48]: 4.1 mg/dL
- Activity [49]: 2.6 mg/dL
- AUC at 24 h [50]: 61400 ng·h/mL
- Activity [51]: Non-toxic
- Activity [52]: Non-toxic
- Activity [53]: Non-toxic
- Activity [54]: Non-toxic
